ChEMBL document CHEMBL1154430, “Synthesis, characterization and pharmacological evaluation of amide prodrugs of ketorolac” (Eur J Med Chem, 2008)

Assays:
[1] = Solubility in 1.0N HCl; assay type: physicochemical; conditions: buffer
[2] = Metabolic stability in human plasma assessed as half life at 10 mg by HPLC; assay type: ADME, cell-free
Outline: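 10 mg in 2 mL acetonitrile added to 88 mL 80% human plasma (80:20 plasma:phosphate buffer pH 7.4) at 37 ± 0.5 °C. Samples taken at 10, 20, 30, 40, 50 and 60 min and chilled in freezing mixture to stop hydrolysis. Then vortexed 5 min, centrifuged, and supernatant run on C18 reversed-phase HPLC (acetonitrile:water 50:50), UV at 247 nm.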

[3] = Protein binding in plasma in pH 7.4 at 20 ug/ml by spectrophotometry; assay type: ADME, cell-free; conditions: read-out: PB (converted)
Outline: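 Prodrug solution in PBS pH 7.4. Membrane washed with distilled water, then with pH 7.4 buffer, before use. Withdrawn samples diluted with 1 mL phosphate buffer and prodrug concentration measured spectrophotometrically.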

[4] = Solubility in water; assay type: physicochemical; conditions: buffer
[5] = Chloroform-PBS partition coefficient, log K at pH 7.4; assay type: physicochemical
[6] = Chloroform-acidic buffer partition coefficient, log K at pH 1.4; assay type: physicochemical
[7] = Metabolic stability in stimulated intestinal fluid assessed as half life at 10 mg by HPLC; assay type: ADME; conditions: simulated intestinal fluid
Outline: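 10 mg in 2 mL acetonitrile added to 88 mL SIF (pH 7.4). Aliquots chilled in freezing mixture to arrest hydrolysis, vortexed 5 min and centrifuged 5 min. Supernatant analysed on C18 reversed-phase HPLC (acetonitrile:water 50:50), UV at 247 nm.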

[8] = system: Rattus norvegicus; assay: Antiinflammatory activity against carrageenan-induced paw edema in po dosed Wistar rat at dose equivalent to 2.5 mg/kg ketorolac after 2 hrs; assay type: functional
Outline: (§1)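 Wistar albino rats, 100–200 g, seven groups of three including control and standard. Initial right hind paw volume measured by plethysmometer before dosing. Oral dose in 1% CMC suspension, prodrugs equivalent to 2.5 mg/kg ketorolac. Anti-inflammatory activity reported as percentage at 2 and 6 h after administration.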

[9] = system: Rattus norvegicus; assay: Antiinflammatory activity against carrageenan-induced paw edema in po dosed Wistar rat at dose equivalent to 2.5 mg/kg ketorolac after 6 hrs; assay type: functional; outline: as §1
[10] = system: Rattus norvegicus; assay: Analgesic activity in po dosed Wistar rat […] assessed as reaction time for tail withdrawal at dose equivalent to 1.2 mg/kg of ketorolac after 30 mins by tail flick method; assay type: functional
Outline: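 Wistar rats, 100–200 g, groups of three. Tail-flick test on a […] analgesiometer with a thermal stimulus. Current set so that more than 90% of rats flick within 5–9 s, and slow responders rejected. Dose equivalent to 1.2 mg/kg given orally in 1% sodium carboxymethylcellulose suspension. %Analgesia = [1 − […]]×100, from reaction times before (T₁) and after (T₂) dosing.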

[11] = system: Rattus norvegicus; assay: Gastrointestinal toxicity in Wistar rat assessed as ulcerogenic indicates at dose equivalent to 1.2 mg/kg of ketorolac orally administered for 5 days; assay type: organism-based; parameters: dose 1.2 mg/kg, route oral; conditions: in vivo, po, 120 h
Outline: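 Male Wistar rats, 130–150 g, groups of three including control and standard. Suspended in 2% w/v acacia and given orally at dose equivalent to 1.2 mg/kg ketorolac daily for 5 days. Rats fasted after the last dose, then decapitated. Stomach opened and washed, and lesions larger than 0.5 mm counted visually under a 2× binocular magnifier.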

[12] = system: Rattus norvegicus; assay: Antiinflammatory activity against carrageenan-induced paw edema in Wistar rat at 2.5 mg/kg, po after 2 hrs; assay type: functional; outline: as §1
[13] = system: Rattus norvegicus; assay: Antiinflammatory activity against carrageenan-induced paw edema in Wistar rat at 2.5 mg/kg, po after 6 hrs; assay type: functional; outline: as §1
[14] = Solubility in 0.1 N NaOH; assay type: physicochemical
[15] = chloroform/acidic buffer, pH 1.4

SMILES | solubility [1] | half-life [2] | fraction unbound at 20 ug/ml [3] | solubility [4] | K ([5]; chloroform/PBS, pH 7.4) | K [6, 15] | half-life [7] | Activity [8] | Activity [9] | Activity [10] | UI [11] | Activity [12] | Activity [13] | solubility [14] | K [5] | K [6]
CCOC(=O)CCC(NC(=O)C1CCn2c(C(=O)c3ccccc3)ccc21)C(=O)OCC (racemic) | Insoluble | 0.45 h | 0.55 | Insoluble | 18.08 | 319.5 | 2.13 h | 44% | 49% | 54% | – | – | – | – | – | –
CCOC(=O)CC(NC(=O)C1CCn2c(C(=O)c3ccccc3)ccc21)C(=O)OCC (racemic) | Insoluble | 0.45 h | 0.55 | Insoluble | 18.26 | 330.12 | 2.13 h | 44% | 57.72% | 54% | – | – | – | – | – | –
CCOC(=O)C(CC(C)C)NC(=O)C1CCn2c(C(=O)c3ccccc3)ccc21 (racemic) | Insoluble | 1.02 h | 0.55 | Insoluble | 23.09 | 640 | 2.67 h | 27% | 43% | 26% | – | – | – | – | – | –
CCOC(=O)C(Cc1ccccc1)NC(=O)C1CCn2c(C(=O)c3ccccc3)ccc21 (racemic) | Insoluble | 0.45 h | 0.55 | Insoluble | 23.18 | 504.05 | 2.13 h | 44% | 49% | 54% | – | – | – | – | – | –
O=C(c1ccccc1)c1ccc2n1CCC2C(=O)O (stereo unspecified) [KETOROLAC] | Insoluble | – | – | – | 6.022 | 75.62 | – | – | – | – | 23.2 | 64.24% | 54.21% | Soluble | – | –
CCOC(=O)CCNC(=O)C1CCn2c(C(=O)c3ccccc3)ccc21 (racemic) | Insoluble | 0.882 h | 0.621 | Insoluble | 15.33 | 250.25 | 2.67 h | 33% | 49% | – | – | – | – | – | – | –
CCOC(=O)CNC(=O)C1CCn2c(C(=O)c3ccccc3)ccc21 (racemic) | Insoluble | 0.65 h | 0.55 | Insoluble | 13.81 | 215.9 | 2.13 h | 33% | 49% | 36% | – | – | – | – | – | –
CCOC(=O)C(NC(=O)C1CCn2c(C(=O)c3ccccc3)ccc21)C(C)CC (racemic) | Insoluble | 0.65 h | 0.55 | Insoluble | 23.87 | 656.8 | 2.13 h | 33% | 49% | 36% | – | – | – | – | – | –
CCOC(=O)C(C)NC(=O)C1CCn2c(C(=O)c3ccccc3)ccc21 (racemic) | Insoluble | 0.987 h | 0.811 | Insoluble | 15.61 | 256.73 | 2.67 h | 27% | 43% | 26% | – | – | – | – | – | –
CCOC(=O)C(NC(=O)C1CCn2c(C(=O)c3ccccc3)ccc21)C(C)C (racemic) | Insoluble | 0.65 h | 0.55 | Insoluble | 20 | 380.6 | 2.67 h | 33% | 49% | 36% | – | – | – | – | – | –
CCOC(=O)C(Cc1c[nH]c2ccccc12)NC(=O)C1CCn2c(C(=O)c3ccccc3)ccc21 (racemic) | Insoluble | 0.825 h | 0.55 | Insoluble | – | – | 2.98 h | 27% | 43% | 26% | – | – | – | – | 21.42 | 429.9
